Cytotoxicity data for 97 molecules are collected here from ChEMBL document CHEMBL4513216, “Probing the Open Global Health Chemical Diversity Library for Multistage-Active Starting Points for Next-Generation Antimalarials” (ACS Infect Dis, 2020).

A short description of the data set: Toxicity liver stage against HepG2, at 10uM. The class given is cell-based. On the set-up: test concentration 10 uM, cell line HepG2-A16-CD81EGFP. As to conditions: human, HepG2-A16-CD81EGFP cells; read-out: INHIBITION
The gist of the method:
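Uninfected HepG2-A16-CD81EGFP cells, 3 × 10^3 per well, 1536-well, plated on prespotted compound at 10 μM final, parasite-free screening media added to match infected plates; puromycin 10 μM positive, DMSO 0.5% negative; run in parallel with 48 h PbLuc assay at 37 °C, 5% CO2; viability by CellTiter-Glo luminescence, normalized to controls.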
Turning to `c1ccc(CN2CCOC[C@H]2c2nc(-c3ccncc3)c[nH]2)nc1`, the cytotoxicity at 10 µM was -0.501%.

As to `Cn1ccnc1CN1C[C@@H](F)[C@@H](OCc2nc3cnccc3[nH]2)C1`, the cytotoxicity at 10 µM was found to be 3.39%.

Consider `O=C(NC[C@H]1OC[C@@H](NC(=O)C2CCCC2)[C@@H]1O)c1ccncc1`, for which the cytotoxicity at 10 µM is 5.45%.

In the case of `O=C1CC(c2cccnc2)c2c(c(C(=O)O)cn2-c2ccccc2F)N1` (configuration not stated), the cytotoxicity at 10 µM came out at 1.85%.

As to `COCC(=O)N1Cc2nccn2CC(Cn2ncccc2=O)C1` (configuration not stated), the cytotoxicity at 10 µM stood at 5.23%.

As to `Cc1noc(C)c1C(=O)N1CCC2(CC1)CC(Oc1ccccc1)CO2` (configuration not stated), the cytotoxicity at 10 µM was 11.8%.

For `COc1ccc(C2CC(=O)Nc3c2cnn3C)cc1` (configuration not stated), the cytotoxicity at 10 µM was found to be 22%.

Consider `CC(C)n1ncc2c1NC(=O)CSC2C(C)(C)C` (configuration not stated), for which the cytotoxicity at 10 µM is 4.47%.

Consider `Cc1ccoc1C(=O)N1CC[C@H]2OCC[C@@]2(COCc2ccncc2)C1`, for which the cytotoxicity at 10 µM turned out to be 5.71%.

As to `Cc1nn(C)c2c(=O)n(CC(=O)Nc3cc(Cl)cc(Cl)c3)nnc12`, the cytotoxicity at 10 µM worked out at 0.976%.

Turning to `Cc1cc2c(cc1C)OC1(C=C2)CCN(CC(=O)N2CCOCC2)CC1`, the cytotoxicity at 10 µM is -10.4%.

For `COCCCNC(=O)C(C)n1nc(-c2ccco2)cc(N)c1=O` (configuration not stated), the cytotoxicity at 10 µM is 0.152%.

For the molecule `CCN(Cc1ccncc1)c1cc(C2CCN2C(C)=O)nc(C)n1` (configuration not stated), the cytotoxicity at 10 µM was determined as 5.25%.

Consider `Cc1ccc(N2CC(c3nccc(C)n3)C2)nn1`, for which the cytotoxicity at 10 µM turned out to be 8.82%.

For `CNc1cc(C)nc(C2COCCN2CCc2ccc(F)cc2)n1` (configuration not stated), the cytotoxicity at 10 µM amounted to 3.68%.

Consider `Cc1nc(CN2CCCC(c3nc(C)n4c(C)c(C)sc34)C2)co1` (configuration not stated), for which the cytotoxicity at 10 µM is -21.7%.

In the case of `O[C@H]1CN(Cc2ccc3c(c2)OCCO3)CC[C@@]12CCCO2`, the cytotoxicity at 10 µM is -2.92%.

For `Cc1nc(C2CCCN2C(=O)Cc2ccc(F)cc2)ncc1C(N)=O` (configuration not stated), the cytotoxicity at 10 µM is -18.2%.

On to `Cc1cccc(C)c1NC(=O)c1n[nH]c(-n2cnnc2)n1`, for which the cytotoxicity at 10 µM is -10.6%.

In the case of `CS(=O)(=O)N1CCCC(Cc2ccnc3ccncc23)CC1` (configuration not stated), the cytotoxicity at 10 µM is -12.8%.

As for `Cn1cc(C(=O)N2CCCC(c3cc(O)n(C)n3)C2)cn1` (configuration not stated), the cytotoxicity at 10 µM was -21.6%.

In the case of `Cc1nc(CNC(=O)NC2CC(C)(C)OC2(C)C)sc1C` (configuration not stated), the cytotoxicity at 10 µM was -3.77%.

Regarding `N#CCCN(CCC#N)C(=O)COC1CCCCC1`, the cytotoxicity at 10 µM is 0.631%.

Consider `CCS(=O)(=O)CC(=O)Nc1cc(-c2cccc(F)c2F)n[nH]1`, for which the cytotoxicity at 10 µM came out at 10.7%.

Turning to `CCSc1cc(C(=O)N(CC(F)F)C(C)C)ccn1`, the cytotoxicity at 10 µM worked out at 4.64%.

Take `O=C(NCc1ccc(Br)cc1F)C1(O)CCSCC1`: the cytotoxicity at 10 µM was determined as 6.4%.

Turning to `CN(C(=O)c1ccncc1Cl)c1ccccc1S(C)(=O)=O`, the cytotoxicity at 10 µM was 17.6%.

With `COC(=O)C(O)C1CCN(CCc2ccc(C)cc2)CC1` (configuration not stated), the cytotoxicity at 10 µM turned out to be 15.2%.

In the case of `COc1ccc(C(C)NC(=O)Nc2nnc(C)s2)cc1OC` (configuration not stated), the cytotoxicity at 10 µM worked out at 9.67%.

Regarding `C1CC(NCC2CC2)CN(Cc2noc(C3CC3)n2)C1` (configuration not stated), the cytotoxicity at 10 µM was -3.09%.

With `COCCN(C)C(=O)Nc1ccc2c(ccn2CC(=O)N(C)C)c1`, the cytotoxicity at 10 µM is 6.71%.

With `CCN(C(=O)NCCc1ccc(C)cc1C)C(C)CS(C)(=O)=O` (configuration not stated), the cytotoxicity at 10 µM came to 11.3%.

On to `Cc1nc2cc(C(=O)N(CCN(C)C)CCN(C)C)ccc2n1C`, for which the cytotoxicity at 10 µM is -9.01%.

Turning to `CN(C)C(=O)C1CCN(Cn2ccc(-c3ccc(F)cc3)n2)CC1`, the cytotoxicity at 10 µM amounted to 6.19%.

With `O=C(NCCCNc1ccccn1)NCC1CCS(=O)(=O)C1` (configuration not stated), the cytotoxicity at 10 µM amounted to 16%.

Consider `Cc1noc(C)c1C(=O)N1CCCN(C)c2ccc(Cl)cc21`, for which the cytotoxicity at 10 µM was determined as 4.61%.

For the molecule `COCc1noc(-c2cc(Cl)c3c(c2)OCCCO3)n1`, the cytotoxicity at 10 µM turned out to be 0.174%.

Take `CN(CCCNC(=O)C1CCCN(C(N)=O)C1)S(C)(=O)=O` (configuration not stated): the cytotoxicity at 10 µM is -4.76%.

Take `CC(CO)NC(=O)c1ccc(NCc2ccccc2)cc1` (configuration not stated): the cytotoxicity at 10 µM was -6.63%.

`CCC(NC(=O)NCC(=O)NC(C)C)c1cc(F)ccc1F` (configuration not stated): the cytotoxicity at 10 µM was found to be 0.447%.

For the molecule `CCCOc1cc(F)ccc1NC(=O)NCc1noc(C)n1`, the cytotoxicity at 10 µM stood at 7.83%.

As for `COCCCn1ccc(NCc2ccc(NC(C)=O)cc2)n1`, the cytotoxicity at 10 µM stood at 2.33%.

Turning to `Cc1nc(C)c(COc2ccc(S(=O)(=O)N(C)C)cc2)s1`, the cytotoxicity at 10 µM was -0.242%.

Consider `O=C1CCC(C(=O)Nc2cnn(-c3ccccc3Cl)c2)N1` (configuration not stated), for which the cytotoxicity at 10 µM is -7.41%.

For `O=C(OCc1cc(=O)n2cc(Br)ccc2n1)c1ccc2c(c1)OCO2`, the cytotoxicity at 10 µM was -7.37%.

Regarding `Cc1ccc(OCC(=O)N(C)Cc2cccc(F)c2)cn1`, the cytotoxicity at 10 µM was 27.6%.

Consider `COc1ccc(NC(=O)CNc2cccc3c2CCCC3)c(OC)c1`, for which the cytotoxicity at 10 µM stood at 16.5%.

With `Cn1c(N2CCOCC2)nc2cc(C(=O)N3CC(O)CO3)ccc21` (configuration not stated), the cytotoxicity at 10 µM was found to be 18.5%.

For `Cn1cc(Cl)cc1C(=O)N1CCC2(CCCN(CC3CCC3)C2=O)C1` (configuration not stated), the cytotoxicity at 10 µM is 0.407%.

As to `CCCc1nc(CN(CC)C(=O)c2ccc(S(C)(=O)=O)cc2)no1`, the cytotoxicity at 10 µM was -5.03%.

Regarding `CSCCc1c(-c2ccccc2)ncn1[C@H]1C[C@@H](C(=O)O)N(C)C1`, the cytotoxicity at 10 µM is 0.471%.

`CC(C)Cn1cncc1CNC(=O)c1cccc(-n2cnnc2)c1`: the cytotoxicity at 10 µM is -5.54%.

`NC(=O)c1csc(N2C[C@@H](CN3CCC(O)CC3)[C@@H](CO)C2)n1`: the cytotoxicity at 10 µM was 0.984%.

In the case of `CN(CC(=O)N1CCOCC(CO)C1)Cc1ccccn1` (configuration not stated), the cytotoxicity at 10 µM is 0.382%.

As for `CCc1nc2c(c(NC3CC3)n1)CCN(C(=O)Cc1nonc1C)CC2`, the cytotoxicity at 10 µM was 2.8%.

`Cc1nc(CC(=O)N2CCCC[C@H](N(C)C)C2)cs1`: the cytotoxicity at 10 µM worked out at 8.27%.

Consider `Cc1cc(-n2nc(C3CC3)nc2-c2csnn2)ccn1`, for which the cytotoxicity at 10 µM was 6.37%.

As for `COc1cc(OC)nc(N2CCC3(CC2)OCCCC3O)n1` (configuration not stated), the cytotoxicity at 10 µM is 2.67%.

Regarding `O=C(c1cccc2ccnn12)N1CCC[C@H]1CN1CCCC1`, the cytotoxicity at 10 µM is -144%.

For the molecule `Cc1cc(C)cc(CN2CCN(C(=O)CCc3n[nH]c(C)n3)CC2=O)c1`, the cytotoxicity at 10 µM was determined as 0.108%.

`CCCc1cc(NCc2noc(COC)n2)n2nccc2n1`: the cytotoxicity at 10 µM amounted to 6.48%.

`COC1CCN(S(=O)(=O)N2CC[C@@](O)(C3CCC3)[C@H](C)C2)CC1`: the cytotoxicity at 10 µM stood at 6.8%.

On to `CCn1ncnc1C1CC(=O)NCc2nc(N)sc21` (configuration not stated), for which the cytotoxicity at 10 µM is -4.78%.

As for `c1ccc(Oc2ncccc2CNCc2ccccn2)cc1`, the cytotoxicity at 10 µM is -8.04%.

As for `CN(Cc1cccc2ncccc12)C(=O)CCC(F)(F)F`, the cytotoxicity at 10 µM is -3.05%.

Consider `Cc1nn2c(N3CCCC(C#N)C3)cc(-c3ccccc3)nc2c1C` (configuration not stated), for which the cytotoxicity at 10 µM is -0.828%.

Consider `Cc1cc(Cc2ccc(S(=O)(=O)N3CCOCC3)cc2)c(=O)[nH]n1`, for which the cytotoxicity at 10 µM is -13.1%.

With `CCCNCc1ccc(-c2cc(N)nc3[nH]ccc23)cc1`, the cytotoxicity at 10 µM turned out to be 19.8%.

Regarding `CCN(Cc1c(C)nn(C)c1C)C(=O)C1COc2ccccc2C1` (configuration not stated), the cytotoxicity at 10 µM is -0.91%.

Turning to `Cc1cc(C(=O)N2CCc3[nH]nc(-c4ccc5c(c4)OCO5)c3C2)no1`, the cytotoxicity at 10 µM was -137%.

Take `Cc1nn(CCn2ccnc2-c2cc3n(n2)CCCNC3)c(C)c1Cl`: the cytotoxicity at 10 µM was -8.52%.

Regarding `O=C(CCc1ccsc1)N1CCC(Cc2ccc(CO)cc2)C1` (configuration not stated), the cytotoxicity at 10 µM is 14.7%.

For the molecule `O=C(NCCCc1ccncc1)C1CCCN(Cc2ccco2)C1` (configuration not stated), the cytotoxicity at 10 µM is 20.1%.

Take `CC(NC(=O)NCCNc1ccccn1)c1cccs1` (configuration not stated): the cytotoxicity at 10 µM came to 1.48%.

`CC(C)c1nc(CN2CCCC2Cn2cccn2)no1` (configuration not stated): the cytotoxicity at 10 µM was -0.121%.

As to `CCc1csc(C2CCCN(C(=O)c3ccco3)C2)n1` (configuration not stated), the cytotoxicity at 10 µM amounted to 2.56%.

`CCc1noc(CN2CCN(c3nccs3)CC2)n1`: the cytotoxicity at 10 µM was -1.46%.

Consider `O=C(CNc1cc(F)ccc1OCC1CCCO1)N1CCOCC1` (configuration not stated), for which the cytotoxicity at 10 µM was -12.6%.

On to `CCc1ncncc1C(=O)N1CCCN(Cc2ccccc2C)CC1`, for which the cytotoxicity at 10 µM stood at 0.977%.

In the case of `O=C(COCc1ccco1)Nc1cc(C(F)(F)F)c[nH]c1=O`, the cytotoxicity at 10 µM was -2.57%.

On to `CCNc1cc2c(nn1)CCN(C(=O)c1ccc(-n3cnnc3)cc1)C2`, for which the cytotoxicity at 10 µM is -3.51%.

For the molecule `COc1c(C2CCCN2CC(=O)NCc2ccccn2)c(C)nn1C` (configuration not stated), the cytotoxicity at 10 µM was -0.671%.

Take `CC(C)Sc1ncccc1C(=O)NCc1cccc(N(C)C)c1`: the cytotoxicity at 10 µM is -3.42%.

As to `COCc1nc(C(=O)N2CCCC(n3ccnc3C(C)C)C2)cs1` (configuration not stated), the cytotoxicity at 10 µM was -30.8%.

As for `CCC(O)CN1CCN(C(=O)c2sccc2C2CC2)CC1` (configuration not stated), the cytotoxicity at 10 µM was -14.6%.

`CCc1nc(C2CCCN(C(=O)c3cccc(C(N)=O)c3)C2)no1` (configuration not stated): the cytotoxicity at 10 µM was -22.2%.

Take `CC(C)c1nccn1C1CCCN(C(=O)c2ccc3[nH]cnc3c2)C1` (configuration not stated): the cytotoxicity at 10 µM was -8.24%.

Turning to `O=C(CCc1ccc2c(c1)OCO2)N1CCCC(n2cccn2)C1` (configuration not stated), the cytotoxicity at 10 µM is -15.8%.

Consider `CCN(Cc1nc2c(cnn2C)c(=O)[nH]1)Cc1ccccc1C`, for which the cytotoxicity at 10 µM is -10.2%.

Consider `Cc1noc(C)c1C(=O)NCC(C)N(C)C` (configuration not stated), for which the cytotoxicity at 10 µM is -8.4%.

As for `Cc1cc(C)n(CC2CCCN2CC(=O)N(C)C)n1` (configuration not stated), the cytotoxicity at 10 µM is -7.86%.

With `Cn1ccnc1Sc1ccc(N)cn1`, the cytotoxicity at 10 µM worked out at 3.08%.

As to `CN1CCN(C[C@@H]2OC[C@H]3CN(Cc4cccc(F)c4)CC[C@H]32)CC1`, the cytotoxicity at 10 µM is -10.3%.

Consider `CS(=O)(=O)N1CCOCC2(CCN(C(=O)c3ccncc3)CC2)C1`, for which the cytotoxicity at 10 µM is 2.78%.

For `COc1ccc(CN2CCn3cc(CNC(=O)C4CCC4)nc3C2)cc1`, the cytotoxicity at 10 µM was 5.42%.

Take `O=C(c1ccccn1)N1CCn2cnc(COCC3CC3)c2C1`: the cytotoxicity at 10 µM amounted to 11.4%.

With `CNC(=O)[C@H]1C[C@H]2CN(C(=O)NCCc3ccccc3)C[C@@H]1O2`, the cytotoxicity at 10 µM turned out to be 2.89%.
